# Assay results collected from several papers.
# Protocols differ between the studies behind these lines.
# Target: Receptor-interacting serine/threonine-protein kinase 2 (RIPK2, Homo sapiens, UniProt O43353)
SMILES,assay,setting,measurement,value
Cc1ccc(NC(=O)c2ccnc(C(F)(F)F)c2)cc1-c1cc(OCCO)nc(N2CCOCC2)c1,"binding, competition with immobilised ligand",1 µM,remaining binding,63%
COc1ccc2oc(-c3ccc4nc(N)oc4c3)c/c(=N\c3ccccc3NC(=O)CCN)c2c1,binding,1 µM,remaining binding,112%
C#Cc1cc(-c2cc(Nc3nc(N[C@@H](C)c4ccc(F)cn4)ncc3Cl)n[nH]2)ccc1C=O,"enzyme activity, inhibitor",0.2 µM,inhibition,14.7%
CCCCC(=O)Nc1ccc(-c2ccc3ncn(CCC)c(=O)c3c2)cn1,"binding, competition with immobilised ligand",0.5 µM,remaining binding,98%
C=CC(=O)N1CCC([C@@H]2CCNc3c(C(N)=O)c(-c4ccc(Oc5ccccc5)cc4)nn32)CC1,"enzyme activity, inhibitor",1 µM,inhibition,96%
CC(C)S(=O)(=O)c1ccc2nccc(Nc3ccc4sc(C5CCCC5)nc4c3)c2c1,"enzyme activity, inhibitor",1 µM,activity vs control,2.5%
CO[C@@H]1[C@H](N(C)C(=O)c2ccccc2)C[C@H]2O[C@]1(C)n1c3ccccc3c3c4c(c5c6ccccc6n2c5c31)C(=O)NC4,"enzyme activity, inhibitor",1 µM,inhibition,0%
COc1ccc2[nH]c3c4[nH]c5ccc(OC)cc5c4c4c(c3c2c1)C(=O)NC4=O,"binding, competition with immobilised ligand",1 µM,remaining binding,60%
